Assays:
[1] = Cytotoxicity against human MDA-MB-175 cells expressing Src, Ret and low HER-2 after 72 hrs by SRB assay; type: functional, cell-based
Procedure, shortened: (§1)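 Culture conditions: MDA-MB-361 and MDA-MB-453 grown in L-15 without CO2. NCI-N87, NCI-H1781 and NCI-H1975 grown in RPMI with 1 mM sodium pyruvate under 5% CO2. JIMT-1 grown in DMEM (4.5 g/L glucose) under 5% CO2. MDA-MB-175 grown in L-15 without CO2. All media contained 10% FBS and 1% penicillin-streptomycin, 37 °C. Growth inhibition/GI50 read-out was run per a cited earlier protocol.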

[2] = tested on: MDA-MB-361; test: Cytotoxicity against ER activated human MDA-MB-361 cells expressing Her-2, Src and PIK3CA mutant after 72 hrs by SRB assay; type: functional, cell-based; details: MDA-MB-361, 72 h; procedure, shortened: as §1
[3] = tested on: MDA-MB-453; test: Cytotoxicity against PTEN-deficient human MDA-MB-453 cells expressing HER-2, and PIK3CA mutant after 72 hrs by SRB assay; type: functional, cell-based; details: MDA-MB-453, 72 h; procedure, shortened: as §1
[4] = Cytotoxicity against human JIMT1 cells expressing low HER-2 after 72 hrs by SRB assay; type: functional, cell-based; details: JIMT-1, 72 h; procedure, shortened: as §1
[5] = tested on: NCI-N87; test: Cytotoxicity against human NCI-N87 cells expressing HER-2 after 72 hrs by SRB assay; type: functional, cell-based; details: NCI-N87, 72 h; procedure, shortened: as §1
[6] = Cytotoxicity against human NCI-H1781 cells expressing HER-2 G776insV_G/C after 72 hrs by SRB assay; type: functional, cell-based; details: NCI-H1781, 72 h; procedure, shortened: as §1
[7] = tested on: NCI-H1975; test: Cytotoxicity against human NCI-H1975 cells expressing EGFR L858R/T790M mutant after 72 hrs by SRB assay; type: functional, cell-based; details: NCI-H1975, 72 h
Procedure, shortened: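 NCI-N87, NCI-H1781 and NCI-H1975 grown in RPMI with 1 mM sodium pyruvate under 5% CO2. JIMT-1 grown in DMEM (4.5 g/L glucose) under 5% CO2. All media contained 10% FBS and 1% penicillin-streptomycin, 37 °C. Growth inhibition/GI50 read-out was run per a cited earlier protocol.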

[8] = Half life in human liver microsomes at 5 uM; details: liver microsomes
[9] = Half life in rat liver microsomes at 5 uM; details: liver microsomes
[10] = Half life in dog liver microsomes at 5 uM; details: liver microsomes
[11] = tested on: SK-BR-3; test: Cytotoxicity against human SKBR3 cells overexpressing HER-2 gene after 72 hrs by SRB assay; type: functional, cell-based; details: SK-BR-3, 72 h
Procedure, shortened: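 A431 and SK-Br3 cells grown in DMEM (4.5 g/L glucose, 1.5 g/L sodium bicarbonate) with 10% FBS at 37 °C, humidified 5% CO2. Proliferation/growth inhibition IC50 values are means of three independent experiments, each run in duplicate.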

[12] = Half life in mouse liver microsomes at 5 uM; details: liver microsomes
[13] = target: Receptor tyrosine-protein kinase erbB-2 (Homo sapiens, UniProt P04626); test: Inhibition of HER2 preincubated for 10 mins followed by incubation for 30 mins by fluorescence polarization assay
[14] = target: Receptor tyrosine-protein kinase erbB-4 (Homo sapiens, UniProt Q15303); test: Inhibition of HER4 preincubated for 10 mins followed by incubation for 30 mins by fluorescence polarization assay
[15] = target: Tyrosine-protein kinase ABL1 (Homo sapiens, UniProt P00519); test: Inhibition of Abl
[16] = target: 5'-AMP-activated protein kinase catalytic subunit alpha-1 (Homo sapiens, UniProt Q13131); test: Inhibition of AMPKalpha1
[17] = target: Aurora kinase A (Homo sapiens, UniProt O14965); test: Inhibition of Aurora A
[18] = target: Cyclin-dependent kinase 1/cyclin B1 (Homo sapiens, UniProt P06493); test: Inhibition of CDK1/cyclin B; type: protein-complex assay
[19] = target: Mast/stem cell growth factor receptor Kit (Homo sapiens, UniProt P10721); test: Inhibition of cKIT
Mast/stem cell growth factor receptor Kit, sequence (P10721 whole entry): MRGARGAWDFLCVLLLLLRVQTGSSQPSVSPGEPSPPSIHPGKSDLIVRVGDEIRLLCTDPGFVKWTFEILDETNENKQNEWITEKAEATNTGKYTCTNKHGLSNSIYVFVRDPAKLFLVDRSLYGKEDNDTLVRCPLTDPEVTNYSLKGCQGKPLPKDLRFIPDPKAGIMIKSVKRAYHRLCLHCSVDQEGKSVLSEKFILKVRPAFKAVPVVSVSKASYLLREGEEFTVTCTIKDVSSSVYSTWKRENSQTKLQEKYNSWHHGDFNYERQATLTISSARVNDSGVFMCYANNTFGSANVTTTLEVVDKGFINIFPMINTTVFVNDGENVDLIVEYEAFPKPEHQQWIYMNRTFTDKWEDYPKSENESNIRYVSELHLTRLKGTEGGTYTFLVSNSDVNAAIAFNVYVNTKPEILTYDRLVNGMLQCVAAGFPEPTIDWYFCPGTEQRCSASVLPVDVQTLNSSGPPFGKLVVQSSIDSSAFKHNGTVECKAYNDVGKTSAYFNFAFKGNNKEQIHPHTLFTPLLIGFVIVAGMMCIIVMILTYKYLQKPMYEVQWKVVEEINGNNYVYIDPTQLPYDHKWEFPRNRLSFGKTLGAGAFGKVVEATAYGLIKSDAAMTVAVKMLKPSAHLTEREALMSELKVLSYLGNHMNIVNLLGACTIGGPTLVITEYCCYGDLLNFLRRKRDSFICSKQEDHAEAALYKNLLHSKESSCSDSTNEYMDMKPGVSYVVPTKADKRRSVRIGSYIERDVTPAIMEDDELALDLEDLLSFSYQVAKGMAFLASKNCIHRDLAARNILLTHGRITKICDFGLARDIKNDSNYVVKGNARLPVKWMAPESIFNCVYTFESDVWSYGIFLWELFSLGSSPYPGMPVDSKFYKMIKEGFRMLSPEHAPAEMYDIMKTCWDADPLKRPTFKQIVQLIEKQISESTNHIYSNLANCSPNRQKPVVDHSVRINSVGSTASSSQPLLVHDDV

[20] = target: Focal adhesion kinase 1 (Homo sapiens, UniProt Q05397); test: Inhibition of FAK
[21] = target: Fibroblast growth factor receptor 1 (Homo sapiens, UniProt P11362); test: Inhibition of FGFR1
[22] = target: Vascular endothelial growth factor receptor 1 (Homo sapiens, UniProt P17948); test: Inhibition of Flt1
[23] = target: Receptor-type tyrosine-protein kinase FLT3 (Homo sapiens, UniProt P36888); test: Inhibition of Flt3
[24] = target: Insulin-like growth factor 1 receptor (Homo sapiens, UniProt P08069); test: Inhibition of IGF-1R
[25] = target: Insulin receptor (Homo sapiens, UniProt P06213); test: Inhibition of IR
[26] = target: Tyrosine-protein kinase JAK2 (Homo sapiens, UniProt O60674); test: Inhibition of JAK2
Tyrosine-protein kinase JAK2, sequence (O60674 whole entry): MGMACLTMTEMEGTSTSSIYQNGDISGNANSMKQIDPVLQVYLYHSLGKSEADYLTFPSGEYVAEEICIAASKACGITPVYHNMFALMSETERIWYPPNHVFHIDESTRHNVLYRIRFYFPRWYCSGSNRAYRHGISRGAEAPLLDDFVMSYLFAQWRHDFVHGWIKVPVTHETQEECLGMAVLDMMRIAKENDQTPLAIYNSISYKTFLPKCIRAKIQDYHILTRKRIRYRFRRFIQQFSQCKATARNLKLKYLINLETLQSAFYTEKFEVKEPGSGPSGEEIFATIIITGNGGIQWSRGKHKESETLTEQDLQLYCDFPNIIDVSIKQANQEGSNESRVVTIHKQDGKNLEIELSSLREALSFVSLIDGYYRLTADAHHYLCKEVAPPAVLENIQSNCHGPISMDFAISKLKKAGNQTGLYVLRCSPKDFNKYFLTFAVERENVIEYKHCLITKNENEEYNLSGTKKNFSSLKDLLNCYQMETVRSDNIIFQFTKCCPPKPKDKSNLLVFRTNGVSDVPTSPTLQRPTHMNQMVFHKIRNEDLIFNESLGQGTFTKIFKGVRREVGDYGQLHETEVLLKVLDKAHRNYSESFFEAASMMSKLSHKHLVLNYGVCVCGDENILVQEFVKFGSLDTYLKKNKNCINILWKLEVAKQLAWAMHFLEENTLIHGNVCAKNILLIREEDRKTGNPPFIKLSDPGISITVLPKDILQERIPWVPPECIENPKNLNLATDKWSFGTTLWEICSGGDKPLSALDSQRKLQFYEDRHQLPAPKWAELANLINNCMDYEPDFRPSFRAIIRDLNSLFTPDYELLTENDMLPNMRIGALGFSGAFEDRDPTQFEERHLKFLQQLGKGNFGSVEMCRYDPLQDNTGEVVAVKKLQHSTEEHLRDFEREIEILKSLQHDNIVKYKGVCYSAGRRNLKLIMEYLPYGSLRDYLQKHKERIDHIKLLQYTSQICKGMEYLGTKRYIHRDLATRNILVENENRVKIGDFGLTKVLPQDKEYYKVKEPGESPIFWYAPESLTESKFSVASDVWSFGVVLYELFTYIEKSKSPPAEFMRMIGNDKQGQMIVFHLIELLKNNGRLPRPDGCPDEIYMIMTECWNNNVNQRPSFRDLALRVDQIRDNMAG

[27] = target: Serine/threonine-protein kinase STK11 (Homo sapiens, UniProt Q15831); test: Inhibition of LKB1
[28] = target: Dual specificity mitogen-activated protein kinase kinase 1 (Homo sapiens, UniProt Q02750); test: Inhibition of MEK1
Dual specificity mitogen-activated protein kinase kinase 1, sequence (Q02750 whole entry): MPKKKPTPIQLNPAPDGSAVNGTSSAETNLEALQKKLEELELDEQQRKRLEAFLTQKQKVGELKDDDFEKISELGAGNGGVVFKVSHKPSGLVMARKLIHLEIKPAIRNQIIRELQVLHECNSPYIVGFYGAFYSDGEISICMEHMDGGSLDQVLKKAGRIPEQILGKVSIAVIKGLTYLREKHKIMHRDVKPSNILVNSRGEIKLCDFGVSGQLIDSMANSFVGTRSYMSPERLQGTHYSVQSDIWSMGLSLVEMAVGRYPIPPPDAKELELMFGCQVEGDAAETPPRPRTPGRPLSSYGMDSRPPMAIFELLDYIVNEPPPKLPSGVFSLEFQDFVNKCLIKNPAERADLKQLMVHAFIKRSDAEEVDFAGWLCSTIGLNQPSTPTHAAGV

[29] = target: Hepatocyte growth factor receptor (Homo sapiens, UniProt P08581); test: Inhibition of MET
[30] = target: Platelet-derived growth factor receptor alpha (Homo sapiens, UniProt P16234); test: Inhibition of PDGFRalpha
Platelet-derived growth factor receptor alpha, sequence (P16234 whole entry): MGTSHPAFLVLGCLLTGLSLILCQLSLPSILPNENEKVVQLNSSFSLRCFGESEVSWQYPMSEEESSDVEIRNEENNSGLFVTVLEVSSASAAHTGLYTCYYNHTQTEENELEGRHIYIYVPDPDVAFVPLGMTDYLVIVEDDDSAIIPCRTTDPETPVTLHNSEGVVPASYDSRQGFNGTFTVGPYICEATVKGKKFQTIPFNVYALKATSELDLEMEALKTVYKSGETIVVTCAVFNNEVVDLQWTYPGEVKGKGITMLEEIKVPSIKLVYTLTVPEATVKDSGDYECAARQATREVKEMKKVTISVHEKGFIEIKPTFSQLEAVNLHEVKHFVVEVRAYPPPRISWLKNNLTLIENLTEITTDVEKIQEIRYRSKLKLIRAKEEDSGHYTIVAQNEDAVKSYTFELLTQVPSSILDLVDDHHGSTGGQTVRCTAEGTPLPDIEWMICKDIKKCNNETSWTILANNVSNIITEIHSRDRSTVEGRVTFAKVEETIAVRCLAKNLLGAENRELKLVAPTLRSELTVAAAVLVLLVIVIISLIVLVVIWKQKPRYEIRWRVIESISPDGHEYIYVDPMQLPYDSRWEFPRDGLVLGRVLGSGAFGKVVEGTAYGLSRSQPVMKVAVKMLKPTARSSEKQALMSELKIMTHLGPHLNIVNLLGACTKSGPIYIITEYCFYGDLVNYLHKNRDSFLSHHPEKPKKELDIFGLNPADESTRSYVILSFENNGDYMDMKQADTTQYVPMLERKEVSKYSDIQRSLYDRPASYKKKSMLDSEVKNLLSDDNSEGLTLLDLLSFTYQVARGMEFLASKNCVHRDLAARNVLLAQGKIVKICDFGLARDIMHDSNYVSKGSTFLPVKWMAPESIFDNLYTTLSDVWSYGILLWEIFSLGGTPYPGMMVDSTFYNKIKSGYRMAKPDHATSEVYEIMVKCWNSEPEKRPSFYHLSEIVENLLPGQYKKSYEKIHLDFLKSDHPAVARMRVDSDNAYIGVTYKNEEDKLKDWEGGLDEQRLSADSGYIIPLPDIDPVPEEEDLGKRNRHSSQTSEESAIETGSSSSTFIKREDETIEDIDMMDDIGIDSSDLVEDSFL

[31] = target: Platelet-derived growth factor receptor beta (Homo sapiens, UniProt P09619); test: Inhibition of PDGFRbeta
Platelet-derived growth factor receptor beta, sequence (P09619 whole entry): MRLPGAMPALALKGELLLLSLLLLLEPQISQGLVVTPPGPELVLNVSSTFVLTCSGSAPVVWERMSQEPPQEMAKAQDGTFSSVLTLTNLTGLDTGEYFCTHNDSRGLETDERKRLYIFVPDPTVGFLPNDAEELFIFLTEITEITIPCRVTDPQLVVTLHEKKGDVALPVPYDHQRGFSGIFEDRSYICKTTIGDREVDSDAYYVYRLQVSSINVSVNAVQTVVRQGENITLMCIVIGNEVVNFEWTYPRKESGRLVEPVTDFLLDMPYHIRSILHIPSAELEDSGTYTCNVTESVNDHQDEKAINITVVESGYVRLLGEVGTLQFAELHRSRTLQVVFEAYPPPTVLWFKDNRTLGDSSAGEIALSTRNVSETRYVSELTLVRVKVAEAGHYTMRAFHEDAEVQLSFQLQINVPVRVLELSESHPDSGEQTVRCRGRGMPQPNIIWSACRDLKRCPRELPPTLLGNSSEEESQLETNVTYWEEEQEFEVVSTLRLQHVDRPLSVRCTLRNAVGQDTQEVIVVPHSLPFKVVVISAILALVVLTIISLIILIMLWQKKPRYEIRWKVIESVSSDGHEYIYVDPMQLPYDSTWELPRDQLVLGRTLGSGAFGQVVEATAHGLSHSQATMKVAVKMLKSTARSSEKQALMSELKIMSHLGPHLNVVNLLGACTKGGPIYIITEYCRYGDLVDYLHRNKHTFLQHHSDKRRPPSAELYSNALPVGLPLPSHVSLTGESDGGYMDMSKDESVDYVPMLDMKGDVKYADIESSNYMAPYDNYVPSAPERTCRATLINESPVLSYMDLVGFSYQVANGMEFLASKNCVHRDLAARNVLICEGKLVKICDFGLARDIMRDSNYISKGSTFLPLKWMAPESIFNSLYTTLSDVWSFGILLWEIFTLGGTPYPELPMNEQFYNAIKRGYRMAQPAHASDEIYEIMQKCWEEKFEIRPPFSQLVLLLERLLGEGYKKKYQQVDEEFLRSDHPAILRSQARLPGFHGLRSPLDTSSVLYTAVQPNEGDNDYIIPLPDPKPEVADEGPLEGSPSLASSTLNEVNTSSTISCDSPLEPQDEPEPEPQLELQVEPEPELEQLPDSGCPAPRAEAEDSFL

[32] = target: Tyrosine-protein kinase SYK (Homo sapiens, UniProt P43405); test: Inhibition of Syk
[33] = target: Serine/threonine-protein kinase pim-1 (Homo sapiens, UniProt P11309); test: Inhibition of PIM1
Serine/threonine-protein kinase pim-1, sequence (P11309 whole entry): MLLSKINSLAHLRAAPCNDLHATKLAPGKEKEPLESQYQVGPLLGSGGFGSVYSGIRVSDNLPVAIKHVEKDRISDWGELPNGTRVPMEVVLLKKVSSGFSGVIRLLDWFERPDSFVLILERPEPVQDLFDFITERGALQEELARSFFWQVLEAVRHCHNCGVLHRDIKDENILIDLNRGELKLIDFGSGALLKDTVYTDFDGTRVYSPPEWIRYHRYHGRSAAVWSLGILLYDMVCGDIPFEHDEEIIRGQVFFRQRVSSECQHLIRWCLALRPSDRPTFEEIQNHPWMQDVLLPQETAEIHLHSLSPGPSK

CS(=O)(=O)CCNCc1ccc(-c2ccc3ncnc(Nc4ccc(OCc5cccc(F)c5)c(Cl)c4)c3c2)o1 [LAPATINIB]
IC50 [1]: 44.4 nM
IC50 [2]: 1030 nM
IC50 [3]: 555 nM
IC50 [4]: > 10000 nM
IC50 [5]: 36 nM
IC50 [6]: 3050 nM
IC50 [7]: > 1000 nM

C=CC(=O)NCc1coc(-c2c(N)ncnc2Nc2ccc(OCc3ccccn3)c(Cl)c2)n1
half-life at 5 µM [8]: 25 min
half-life at 5 µM [9]: 23 min
half-life at 5 µM [10]: 46 min
IC50 [11]: 0.7 nM
half-life at 5 µM [12]: 17 min
IC50 [13]: 22.4 nM
IC50 [14]: 4 nM
IC50 [15]: > 3000 nM
IC50 [16]: > 3000 nM
IC50 [17]: > 3000 nM
IC50 [18]: > 3000 nM
IC50 [19]: > 3000 nM
IC50 [20]: > 3000 nM
IC50 [21]: > 3000 nM
IC50 [22]: > 3000 nM
IC50 [23]: > 3000 nM
IC50 [24]: > 3000 nM
IC50 [25]: > 3000 nM
IC50 [26]: > 3000 nM
IC50 [27]: > 3000 nM
IC50 [28]: > 3000 nM
IC50 [29]: > 3000 nM
IC50 [30]: > 3000 nM
IC50 [31]: > 3000 nM
IC50 [32]: > 3000 nM
IC50 [33]: > 3000 nM
IC50 [1]: 1.6 nM
IC50 [2]: 562 nM
IC50 [3]: 5 nM
IC50 [4]: 1880 nM
IC50 [6]: 22 nM

— ChEMBL document CHEMBL2034880, “Synthesis and biological evaluation of pyrimidine-based dual inhibitors of human epidermal growth factor receptor 1 (HER-1) and HER-2 tyrosine kinases” (J Med Chem, 2012)
